Data reported in ChEMBL document CHEMBL1147568, “5-lipoxygenase inhibitors with histamine H(1) receptor antagonist activity” (Bioorg Med Chem Lett, 2004).

Key:
[1] = molecular target: T1, Polyunsaturated fatty acid 5-lipoxygenase (Rattus norvegicus, UniProt P12527); assay: In vitro inhibitory activity against 5-lipoxygenase in an RBL-2H3 cell lysate; format: cell-based
T1 sequence (P12527 whole entry): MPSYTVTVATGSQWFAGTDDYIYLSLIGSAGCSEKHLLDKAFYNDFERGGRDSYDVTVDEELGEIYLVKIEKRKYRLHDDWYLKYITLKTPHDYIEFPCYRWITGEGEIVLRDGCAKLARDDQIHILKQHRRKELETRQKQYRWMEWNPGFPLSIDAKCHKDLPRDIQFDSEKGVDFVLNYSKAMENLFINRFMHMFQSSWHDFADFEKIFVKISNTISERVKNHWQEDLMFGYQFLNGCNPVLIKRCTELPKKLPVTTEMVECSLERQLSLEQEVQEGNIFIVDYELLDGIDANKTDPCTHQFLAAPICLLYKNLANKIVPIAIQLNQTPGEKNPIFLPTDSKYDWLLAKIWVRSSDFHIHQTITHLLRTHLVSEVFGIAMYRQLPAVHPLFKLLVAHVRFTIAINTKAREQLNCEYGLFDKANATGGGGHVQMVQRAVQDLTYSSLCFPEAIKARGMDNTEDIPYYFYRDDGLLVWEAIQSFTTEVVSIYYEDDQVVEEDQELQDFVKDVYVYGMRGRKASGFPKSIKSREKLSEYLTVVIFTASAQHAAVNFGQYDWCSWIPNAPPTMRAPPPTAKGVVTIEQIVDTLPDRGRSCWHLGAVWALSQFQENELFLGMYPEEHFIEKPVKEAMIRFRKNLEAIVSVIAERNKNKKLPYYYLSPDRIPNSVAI

Rattus norvegicus = species on record: Rattus norvegicus; assay: Intrinsic clearance of compound against NADPH-fortified rat liver microsomes; format: ADME, Microsome
Method in brief: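 Compound incubated with NADPH-fortified rat liver microsomes to measure metabolic stability. Intrinsic clearance is reported as µL/min/mg protein.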

[2] = molecular target: T2, Polyunsaturated fatty acid 5-lipoxygenase (Homo sapiens, UniProt P09917); assay: In vitro inhibitory activity against 5-lipoxygenase in a human whole blood assay; format: tissue-based
T2 sequence (P09917 whole entry): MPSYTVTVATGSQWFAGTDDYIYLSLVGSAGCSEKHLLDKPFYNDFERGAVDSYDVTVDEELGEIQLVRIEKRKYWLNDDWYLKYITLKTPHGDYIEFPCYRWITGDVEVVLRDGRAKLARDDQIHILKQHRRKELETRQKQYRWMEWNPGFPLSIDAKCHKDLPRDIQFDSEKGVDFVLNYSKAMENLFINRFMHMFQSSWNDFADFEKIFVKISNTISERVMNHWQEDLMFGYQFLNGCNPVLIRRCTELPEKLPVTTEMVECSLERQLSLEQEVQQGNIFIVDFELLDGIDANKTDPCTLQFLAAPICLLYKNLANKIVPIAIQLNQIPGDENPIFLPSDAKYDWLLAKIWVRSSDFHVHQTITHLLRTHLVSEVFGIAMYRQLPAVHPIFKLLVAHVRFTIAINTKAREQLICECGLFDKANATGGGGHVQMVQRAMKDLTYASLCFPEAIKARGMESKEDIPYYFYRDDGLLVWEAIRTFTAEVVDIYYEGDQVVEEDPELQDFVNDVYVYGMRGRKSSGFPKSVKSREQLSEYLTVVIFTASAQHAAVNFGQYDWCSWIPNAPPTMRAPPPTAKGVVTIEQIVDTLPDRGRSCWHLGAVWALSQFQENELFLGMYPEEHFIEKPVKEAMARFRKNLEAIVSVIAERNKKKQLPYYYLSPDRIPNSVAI

[3] = Permeability in Caco-2 cells of compound; format: ADME, cell-based; settings: human
Method in brief: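 Permeability measured across Caco-2 cells and reported as apparent permeability (Papp) in cm/sec.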

Histamine H1 receptor = Histamine H1 receptor (Homo sapiens, UniProt P35367); assay: In vitro binding affinity towards histamine H1 receptor expressed in CHO-K1 cells; format: cell-based
Chain of Histamine H1 receptor (P35367 whole entry): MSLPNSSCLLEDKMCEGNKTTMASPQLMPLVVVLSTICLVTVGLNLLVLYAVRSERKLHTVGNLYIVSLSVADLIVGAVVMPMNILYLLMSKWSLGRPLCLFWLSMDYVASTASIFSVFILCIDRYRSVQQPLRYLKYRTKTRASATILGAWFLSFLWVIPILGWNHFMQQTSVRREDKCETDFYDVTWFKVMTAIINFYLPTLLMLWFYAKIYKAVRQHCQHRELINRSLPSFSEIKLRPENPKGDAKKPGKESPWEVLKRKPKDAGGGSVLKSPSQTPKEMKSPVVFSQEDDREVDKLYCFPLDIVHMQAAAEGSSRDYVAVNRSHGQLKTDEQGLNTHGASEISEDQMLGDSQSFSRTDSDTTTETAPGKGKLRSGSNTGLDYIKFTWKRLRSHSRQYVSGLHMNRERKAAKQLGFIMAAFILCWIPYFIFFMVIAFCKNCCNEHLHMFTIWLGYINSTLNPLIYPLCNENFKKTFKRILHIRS

SMILES	IC50 [1]	Clint (Rattus norvegicus)	IC50 [2]	Permeability [3]	Ki (Histamine H1 receptor)
NC(=O)N(O)CCC#Cc1ccc(CN2CCN([C@H](c3ccccc3)c3ccc(Cl)cc3)CC2)o1	< 0.2 µM	33 ul min-1 (mg of protein)-1	0.42 µM	60 nm/s	–
NC(=O)N(O)CCC#C[C@@H]1CC[C@@H](CN2CCN([C@H](c3ccccc3)c3ccc(Cl)cc3)CC2)O1	–	–	–	–	0.05 µM
NC(=O)N(O)CCC#Cc1ccc(CN2CCN(C(c3ccc(F)cc3)c3ccc(F)cc3)CC2)o1	< 0.2 µM	–	0.17 µM	–	–
NC(=O)N(O)CCC#C[C@H]1CC[C@H](CN2CCN([C@H](c3ccccc3)c3ccc(Cl)cc3)CC2)O1	–	–	0.51 µM	–	0.18 µM
NC(=O)N(O)CCC#C[C@@H]1CC[C@@H](CN2CCN(C(c3ccc(F)cc3)c3ccc(F)cc3)CC2)O1	–	–	0.14 µM	–	0.66 µM
NC(=O)N(O)CCC#C[C@@H]1CC[C@@H](COc2ccc(F)cc2)O1	–	–	0.117 µM	–	–
CC(C#Cc1ccc(CN2CCN([C@H](c3ccccc3)c3ccc(Cl)cc3)CC2)o1)N(O)C(N)=O (some centres undefined)	–	–	3.5 µM	–	0.19 µM
